Shown are actives, neighbours in structure and some others; about 2.2% of the full set was active somewhere.
Hck Nef HTS: inhibitors of human Hck kinase activated by Nef; inhibition, % at 20 µM; Recombinant Hck-YEEI plus Nef, Z-Lyte FRET kinase assay; AID 463187; 220,000 tested, 0.68% active;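 active = Hck-Nef kinase inhibition above about 50%, limit read from the data; inactive = inhibition below that limit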
Target sequence (P08631 whole entry, looked up): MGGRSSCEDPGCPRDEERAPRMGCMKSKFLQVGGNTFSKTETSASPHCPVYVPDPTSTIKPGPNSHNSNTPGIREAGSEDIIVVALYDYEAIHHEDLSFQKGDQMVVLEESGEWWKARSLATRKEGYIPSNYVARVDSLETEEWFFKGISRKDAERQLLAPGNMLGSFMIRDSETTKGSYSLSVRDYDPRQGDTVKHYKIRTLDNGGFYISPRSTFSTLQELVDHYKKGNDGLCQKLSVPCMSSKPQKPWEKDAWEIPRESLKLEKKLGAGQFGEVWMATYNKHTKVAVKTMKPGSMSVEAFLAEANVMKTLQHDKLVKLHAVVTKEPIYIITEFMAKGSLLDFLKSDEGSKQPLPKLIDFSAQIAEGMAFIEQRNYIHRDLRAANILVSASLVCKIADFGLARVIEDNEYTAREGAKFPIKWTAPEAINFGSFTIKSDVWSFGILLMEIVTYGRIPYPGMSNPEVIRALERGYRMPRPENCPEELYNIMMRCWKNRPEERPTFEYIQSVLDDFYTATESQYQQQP
PERK inh: inhibitors of human PERK kinase; CHO PERK-DD fusion, SEAP luminescence translation reporter; inhibition, % at 5.6 µM; AID 1416; Q9NZJ5; 220,000 tested, 0.17% active;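 active = inhibition above the mean inhibition of all tested compounds plus 3 SD, set separately per screening campaign, cut at about 2.9% in these data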;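 also: PERK kinase domain activated by AP20187 dimerizer at 100 nM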
Runt-SMMHC FRET: blocks binding of human RUNX1 Runt domain to CBFb-SMMHC | Cerulean-Runt/Venus-CBFb-SMMHC FRET ratio 530/480, 1 h | inhibition, % at 20 µM | 220,000 tested, 0.74% active | AID 1434;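 active = mean inhibition across duplicate retests at 20 µM reaching about 50%, limit read from the data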;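 also: inhibitors lower the FRET ratio by blocking Runt binding to CBFb-SMMHC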
eIF4E 4G PPI: eIF4E/eIF4G interaction inhibition in translation initiation | P63073+Q04637 | TR-FRET eIF4E-eIF4GI(517-606) binding, 2 h | inhibition, % at 21.7 µM | 220,000 tested, 0.37% active;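 active = inhibition above about 30%, limit read from the data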
RanGTP-Impb inh: disruptors of Ran-importin-beta complex formation – biochemical, FRET, CFP-Ran, YFP-importin-beta, homogeneous, primary screen; cell-free CFP-Ran/YFP-importin-beta FRET ratio; inhibition, % (concentration not given with the values); 300,000 tested, 1.1% active; AID 2216;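 active = more than half of the replicate wells show a fall in the fluorescence ratio signal beyond about 16%, limit read from the data, passing the limit was not always enough; inconclusive = exactly half of the replicate wells pass the set limit; inactive = fewer than half of replicates pass the limit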
Runt-CBFb FRET: blocks binding of human RUNX1 Runt domain to CBFb; Q01196+Q13951; Cerulean-Runt/Venus-CBFb FRET ratio 530/480, 1 h; inhibition, % at 20 µM; 220,000 tested, 0.46% active; AID 1496;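 active = inhibition over about 50% at 20 µM in the single-dose screen, limit read from the data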
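System: Cerulean-labeled Runt domain protein | Quantity: 100 nM of each labeled protein | Schedule: 1 h compound exposure, room temperature | Detection: Fluorescence energy transfer, 422 nm excitation, 530/480 nm emission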
Each line names hits and unclear results; the compound was inactive in the other large screens.

CCC(=NCc1ccco1)c1c(O)n(C2CCCCC2)c(=O)[nH]c1=O	Runt-SMMHC FRET 102
Cc1ccc(C2C(=O)NC(=O)NC2=O)cc1	none (no result: Hck Nef HTS, PERK inh, Runt-SMMHC FRET, eIF4E 4G PPI, Runt-CBFb FRET)
CC[C@@H](C(N)=O)N1CCCC1=O	eIF4E 4G PPI 98, RanGTP-Impb inh inconclusive (no result: Hck Nef HTS)
CCCCCCCCCOc1ccc2[nH]cc(CCN)c2c1	none (no result: Hck Nef HTS, RanGTP-Impb inh)
CN(C)c1ccc(CCN2CCOCC2)cc1	none (no result: Hck Nef HTS, PERK inh, Runt-SMMHC FRET, eIF4E 4G PPI, Runt-CBFb FRET)
O=C1NC(=O)C(CCc2ccncc2)(Cc2ccc([N+](=O)[O-])cc2)C(=O)N1	none
Cc1ccc(N2C(=O)NC(=O)/C(=C/c3ccc(-c4ccc(C(=O)O)c(Cl)c4)o3)C2=O)cc1	Hck Nef HTS 52
CCC(C)NC(=O)CN1C(=O)CN=C(c2ccccc2)c2ccccc21 (configuration not stated)	PERK inh 3.1
CN1CC=C2C(C#N)=C(N)C(C#N)(C#N)C(c3ccncc3)C2C1 (configuration not stated)	RanGTP-Impb inh 45 (no result: eIF4E 4G PPI)
CCOC(=O)c1c(C)n(Cc2ccco2)c2ccc(OC)cc12	none
O=C(NCC(c1cccnc1)N1CCOCC1)Oc1ccccc1 (configuration not stated)	RanGTP-Impb inh inconclusive
CC1CCN(CCc2nc3ccccc3[nH]2)CC1	none (no result: Hck Nef HTS, PERK inh, Runt-SMMHC FRET, eIF4E 4G PPI, Runt-CBFb FRET)
COc1cc(/C=C2\C(=O)NC(=O)N(c3ccccc3)C2=O)c([N+](=O)[O-])cc1OC	PERK inh 3.0 (no result: RanGTP-Impb inh)
CN(C)/C=C1/C(=O)NC(=O)N(CCNc2ncc(C(F)(F)F)cc2Cl)C1=O	Hck Nef HTS 154
CCC(C(=O)Nc1ccc(Cl)cc1)N1CCCC1=O (configuration not stated)	none (no result: Hck Nef HTS, PERK inh, Runt-SMMHC FRET, eIF4E 4G PPI, Runt-CBFb FRET)
COC(=O)c1c(N)n(Cc2ccc(OC)cc2)c2nc3ccccc3nc12	Runt-SMMHC FRET 118 (no result: RanGTP-Impb inh)
CCC(=NCc1cccnc1)c1c(O)n(C2CCCCC2)c(=O)[nH]c1=O	none
Oc1ccccc1-[n+]1c(-c2ccccc2)cc(-c2ccccc2)cc1-c1ccccc1	none (no result: Hck Nef HTS, PERK inh, Runt-SMMHC FRET, eIF4E 4G PPI, Runt-CBFb FRET)
Nc1ccccc1-[n+]1c(-c2ccccc2)cc(-c2ccccc2)cc1-c1ccccc1	RanGTP-Impb inh 41
CN(C)c1ccc2c(c1)N=C(c1ccco1)OP2(=S)N1CCOCC1 (configuration not stated)	eIF4E 4G PPI 41
C[C@H]1CC[C@@H]2[C@@H](C)[C@H]3[C@H](C[C@H]4[C@@H]5CC=C6C[C@@H](O[C@@H]7O[C@H](CO)[C@H](O)[C@H](O[C@@H]8O[C@H](CO)[C@@H](O)[C@H](O)[C@H]8O)[C@H]7O[C@@H]7O[C@@H](C)[C@H](O)[C@@H](O)[C@H]7O)CC[C@]6(C)[C@H]5CC[C@]34C)N2C1	RanGTP-Impb inh 17
NC(=O)c1cn(C2OC(CO)C(O)C2O)c2ncnc(N)c12 (configuration not stated)	Hck Nef HTS 54, PERK inh 5.3
CCOC(=O)c1c(N)n(Cc2ccc(OC)cc2)c2nc3ccccc3nc12	Runt-SMMHC FRET 110
COc1ccc(CN2C(=O)NC(=O)/C(=C/c3ccc([N+](=O)[O-])o3)C2=O)cc1	Hck Nef HTS 142 (no result: RanGTP-Impb inh, Runt-CBFb FRET)
Cc1nn(CCC#N)c2c1P(=S)(N1CCCC1)OC(c1ccc(F)cc1)=N2 (configuration not stated)	eIF4E 4G PPI 32
CC(C)CCNC(=O)CN1C(=O)CN=C(c2ccccc2)c2ccccc21	none
Brc1ccc(-[n+]2c(-c3ccccc3)cc(-c3ccccc3)cc2-c2ccccc2)cc1	none (no result: Hck Nef HTS, PERK inh, Runt-SMMHC FRET, eIF4E 4G PPI, Runt-CBFb FRET)
COc1cc(/C=C2\C(=O)NC(=O)N(c3ccccc3)C2=O)cc(OC)c1O	none
Cc1cc(/C=C2\C(=O)NC(=O)N(c3cccc(F)c3)C2=O)c(C)n1-c1ccc(C(=O)O)c(Cl)c1	none (no result: Hck Nef HTS, PERK inh, Runt-SMMHC FRET, eIF4E 4G PPI, Runt-CBFb FRET)
O=C(c1cc(-c2ccccc2)on1)N1CCC2(CC1)OCCO2	none
O=C(NC(C(Cl)Cl)N1CCOCC1)c1ccccc1 (configuration not stated)	RanGTP-Impb inh 22
CC(=O)N1N=C2C3CCN(CC3)C2C1c1ccc(Br)cc1 (configuration not stated)	none
COc1ccc(/C=C2/C(=O)NC(=O)N(Cc3ccco3)C2=O)cc1	Hck Nef HTS 57
